Measurements from ChEMBL document CHEMBL3992510, “Urea Derivatives of 2-Aryl-benzothiazol-5-amines: A New Class of Potential Drugs for Human African Trypanosomiasis” (J Med Chem, 2017).

What was measured:
[1] = Selectivity index, ratio of EC50 for human HepG2 cells to EC50 for Trypanosoma brucei brucei BF427; format: toxicity; settings: read-out: Ratio EC50
[2] = Selectivity index, ratio of EC50 for human CRL8155 cells to EC50 for Trypanosoma brucei brucei BF427; format: toxicity; settings: read-out: Ratio EC50
[3] = tested on: Liver; test: Half life in mouse liver microsomes at 1.5 uM in presence of NADPH by liquid chromatography/tandem mass spectrometric analysis; format: ADME, microsome
[4] = Drug level in mouse plasma at 5 mg/kg, ip administered as single dose measured at 1 hr post dose by liquid chromatography/tandem mass spectrometric analysis; format: ADME, organism-based
Method in brief: (§1)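 Single ip dose of 5 mg/kg in 5% DMSO/7% Tween 80/3% EtOH in 0.9% saline, three mice per compound (six for one compound). At 1 h, plasma is separated by centrifugation and brain homogenized in acetonitrile. Both are quantified by LC-MS/MS, with brain corrected for 3% v/w blood. Brain/plasma ratio is reported as mean ± SEM.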

[5] = tested on: Trypanosoma brucei brucei; test: Antitrypanosomal activity against Trypanosoma brucei brucei BF427 assessed as growth inhibition measured after 48 hrs by Alamar blue assay; format: functional; settings: BF427, 48 h
Method in brief: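 Bloodstream-form parasites in HMI-9 medium are exposed to serial compound dilutions in triplicate. Viability is read with Alamar Blue at 48 h. EC50 and EC90 come from nonlinear regression. Pentamidine isethionate is the control.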

[6] = Drug level in mouse brain at 5 mg/kg, ip administered as single dose measured at 1 hr post dose by liquid chromatography/tandem mass spectrometric analysis; format: ADME, organism-based; settings: read-out: Drug uptake; method in brief: as §1
[7] = Cytotoxicity against human CRL8155 cells assessed as growth inhibition after 48 hrs by Alamar blue assay; format: cell-based; settings: for EC50: Homo sapiens, CRL8155, 48 h; for EC90: human, crl8155, 48 h
Method in brief: (§2)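 CRL-8155 lymphoblasts or HepG2 hepatocellular carcinoma cells are exposed 48 h to serial compound dilutions in quadruplicate. Growth is read with Alamar Blue, and 50% and 90% inhibitory concentrations come from nonlinear regression. Quinacrine is the control.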

[8] = tested on: HepG2; test: Cytotoxicity against human HepG2 cells assessed as growth inhibition after 48 hrs by Alamar blue assay; format: cell-based; settings: for EC50: Homo sapiens, HepG2, 48 h; for EC90: human, hepg2, 48 h; method in brief: as §2
[9] = tested on: Liver; test: Half life in human liver microsomes at 1.5 uM in presence of NADPH by liquid chromatography/tandem mass spectrometric analysis; format: ADME, microsome
[10] = Stability in mouse liver microsomes assessed as compound remaining at 1.5 uM in presence of NADPH measured after 5 mins by liquid chromatography/tandem mass spectrometric analysis; format: ADME, microsome; settings: read-out: Stability
[11] = Stability in human liver microsomes assessed as compound remaining at 1.5 uM in presence of NADPH measured after 60 mins by liquid chromatography/tandem mass spectrometric analysis; format: ADME, microsome; settings: read-out: Stability
Method in brief: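 Pooled liver microsomes (0.5 mg/mL) are preincubated 5 min at 37 °C in 0.16 M KH2PO4 with 1 mM NADPH, then test compound is added at 1.5 μM. Aliquots are quenched with 4 volumes of acetonitrile at 0, 5, 10, 15, 30 and 60 min and analyzed by LC-MS/MS. Percent remaining at 5 or 60 min is given when t1/2 is outside the 5–60 min range. Controls: testosterone, dextromethorphan.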

[12] = Ratio of drug level in brain to plasma in mouse at 5 mg/kg, ip administered as single dose measured at 1 hr post dose by liquid chromatography/tandem mass spectrometric analysis; format: ADME, organism-based; method in brief: as §1

Structure (SMILES)	selectivity ratio [1]	selectivity ratio [2]	t1/2 [3] [min]	concentration at 1 h [4] [nM]	EC50 [5] [nM]	EC90 [5] [nM]	concentration at 1 h [6] [nM]	EC50 [7] [nM]	EC90 [7] [nM]	EC50 [8] [nM]	EC90 [8] [nM]	t1/2 [9] [min]	remaining at 5 min, 1.5 µM [10] [%]	remaining at 1 h, 1.5 µM [11] [%]	BPR [12]
O=C(Nc1ccc2sc(-c3cccc(F)c3)nc2c1)N1CCCC1	> 316	> 316	12	2220	158	391	2280	> 50000	> 50000	> 50000	> 50000	37	–	–	–
O=C(Nc1ccc2sc(-c3ccc(F)c(F)c3)nc2c1)N1CCCCC1	> 224	> 224	–	2520	223	282	1290	> 50000	> 50000	> 50000	> 50000	–	–	–	–
O=C(Nc1ccc2sc(-c3ccc(F)c(F)c3)nc2c1)N1CC[C@@H](F)C1	> 153	> 153	–	1200	326	491	6350	> 50000	> 50000	> 50000	–	–	–	–	–
O=C(NCCc1nc(-c2cccc(F)c2)cs1)N1CCC(F)(F)CC1	> 305	> 305	< 5	–	164	230	–	> 50000	> 50000	> 50000	> 50000	5.8	20	–	–
O=C(Nc1ccc2sc(-c3ccccc3)nc2c1)c1ccccc1	–	–	50	–	2380	7740	–	–	–	–	–	–	–	53	–
O=C(NCCc1nc(-c2cccc(F)c2)cs1)N1CCCC(F)(F)C1	> 463	> 463	< 5	–	108	168	–	> 50000	> 50000	> 50000	> 50000	5.1	14	–	–
O=C(Nc1ccc2sc(-c3ccc(F)c(F)c3)nc2c1)N1CCC(F)(F)C1	> 54	> 54	–	2810	934	1660	21700	> 50000	> 50000	> 50000	> 50000	–	–	–	7.92
CC(C)(Cc1csc(-c2ccccc2)n1)NC(=O)N1CCCCC1	–	–	< 5	–	7840	9900	–	–	–	–	–	–	0	–	–
O=C(Nc1ccc2sc(-c3ccccc3)nc2c1)N1CCCCC1	> 137	> 137	17	–	366	809	–	> 50000	> 50000	> 50000	> 50000	–	–	62	–
O=C(Nc1ccc2oc(-c3ccccc3)nc2c1)N1CCCCC1	–	–	11	–	2800	9300	–	–	–	–	–	–	–	77	–
O=C(Nc1ccc2oc(-c3ccccc3)nc2c1)N1CCCC1	–	–	–	270	5250	> 10000	397	–	–	–	–	–	–	–	–
S=C(NCCc1nc(-c2ccccc2)cs1)c1ccccc1	–	–	< 5	–	1440	2630	–	–	–	–	–	–	0	–	–
O=C(Nc1ccc2sc(-c3ccccc3)nc2c1)N1CCCC1	> 154	> 154	18	3400	325	817	4240	> 50000	> 50000	> 50000	> 50000	30	–	–	–
O=C(NCCc1nc(-c2cccc(F)c2)cs1)N1CCCC(F)C1 (stereo not drawn)	> 1750	> 1750	< 5	–	28.5	55.7	–	> 50000	> 50000	> 50000	> 50000	10	18	–	–
Cl.S=C(NCCc1nc(-c2ccccc2)cs1)N1CCCCC1	> 2060	> 2060	< 5	2000	24.3	42.4	187	> 50000	> 50000	> 50000	> 50000	8.2	1.8	–	0.089
O=C(NCCc1nc(-c2ccccc2)cs1)c1ccccc1	–	–	–	–	–	–	–	–	–	–	–	–	–	–	0.3
O=C(Nc1ccc2sc(-c3ccc(F)c(F)c3)nc2c1)N1CCC(F)CC1	> 147	> 147	–	2510	341	596	2520	> 50000	> 50000	> 50000	> 50000	–	–	–	–
O=C(NCCc1nc(-c2cccc(F)c2)cs1)N1CCC(F)CC1	> 1370	> 1370	< 5	–	36.6	57.5	–	> 50000	> 50000	> 50000	> 50000	5.6	5.5	–	–
O=C(NCCc1nc(-c2ccccc2)cs1)N1CCCCC1	–	–	–	–	–	–	–	–	–	–	–	–	–	–	0.613
CC(C)(CNC(=O)N1CCCCC1)c1nc(-c2ccccc2)cs1	–	–	< 5	–	1300	2400	–	–	–	–	–	–	0	–	–
O=C(Nc1ccc2sc(-c3cccc(F)c3F)nc2c1)N1CCCC1	> 273	> 273	–	1300	183	394	2310	> 50000	> 50000	> 50000	> 50000	–	–	–	–
